From PubChem BioAssay
MITF act: activators of MITF-driven TRPM1 promoter reporter, primary screen, cell-based, SK-MEL-5, luciferase, single point. SK-MEL-5 TRPM1-promoter luciferase, 24 h; % of positive control, neutral wells = 0. activation, % at 12.5 µM. 0.75% of 300,000 active. AID 588334, 2011;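 active means mean activation of at least 80% with every replicate also reaching 80%; inconclusive means mean reaches 80% but some replicate falls short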;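 further: 0% = neutral control wells and 100% = parthenolide positive control wells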
esBAF inh: Bmi1 luciferase reporter increase in mESCs, primary screen, esBAF inhibitor project, mouse ES cells, Bmi1 luciferase knock-in, single point. AID 602393, 2012. 2% of 350,000 active. 24 h; 100% = twice the neutral-well signal. reporter increase, % at 12.5 µM; in the data active means activation above about 40%; inconclusive means no clear call, values can overlap the other calls;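 further: 0% = median of the plate's neutral control wells and 100% = double that signal; a rise in the Bmi1 reporter signal indicates esBAF inhibition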
XiGFP reactiv: activators of inactive X chromosome reactivation, primary screen, imaging, XiGFP fibroblasts, GFP high-content imaging, set 2; XiGFP mouse fibroblasts, % GFP-positive cells imaging, 3 d; cells co-treated with 5-aza-dC sensitizer; scaled so ellipticine positive control = 100%; activation, % at 7.58 µM; 0.055% of 360,000 active;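 active means mean normalized replicate activation at least 10% and every replicate at or above 10%; inconclusive means only one of the two criteria met; inactive means mean below 10% and not all replicates reach 10%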;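 further: 0% = median of on-plate neutral control wells and 100% = ellipticine 6 µM median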
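Assay system: SV40-immortalized XiGFP fibroblast cells, line 68-5-11; buffer or medium: DMEM plus 5-aza-dC sensitizer; compound: one concentration, pinned; timing: compounds 3 days, fix/stain 15 min at room temperature; benchmarks: positive control ellipticine, 6 µM final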
Vif imaging: HIV Vif self-association inhibitors, primary screen, imaging, HEK293T, single point | HEK293T cells, Vif self-association by quenched fluorescence, 24 h | inhibition, % at 7.49 µM | 0.35% of 340,000 active | AID 602346, 2012; in the data active means inhibition above about 50%, passing the limit was not always enough; inconclusive means no clear call, values can overlap the other calls; inactive means below about 31%
Wnt act: Wnt/beta-catenin pathway activators, primary screen, cell-based, plate reader, single point; Wnt/beta-catenin reporter cell assay, activator; activation, % at 9.35 µM; AID 743398, 2014; 1.2% of 300,000 active; in the data active means activation above about 30%, passing the limit was not always enough; inconclusive means no clear call, values can overlap the other calls;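 further: 0% = neutral control wells and 100% = positive control wells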
Starred values were filed as active, the others as inactive; u = inconclusive; x = no result shown. The list is not random: actives were taken first. Their share in the collection is about 2.6%.

SMILES | MITF act | esBAF inh | XiGFP reactiv | Vif imaging | Wnt act
C[C@H]1CN([C@@H](C)CO)C(=O)c2cccc(NC(=O)Nc3ccccc3)c2O[C@H]1CN(C)Cc1ccc(Cl)c(Cl)c1 | x | 0 | -1 | x | x
O=C(Nc1ccc(Oc2cccnc2)cc1)c1ccccc1F | 74 | 60* | x | -2 | 18
c1cc(-c2cccs2)nc(-c2cccs2)c1 | 38 | x | 0 | x | -6
CC(=O)C1=C(c2cccc([N+](=O)[O-])c2)N(C(C)=O)n2c(C)nnc2S1 | 0 | x | 0 | 3 | 75*
COC(=O)c1nn(-c2ccccc2)c(-c2ccccc2)c1C(=O)c1ccccc1 | x | -14 | x | 50* | x
Cc1ccccc1NC(=S)c1ccc2ccccc2n1 | 29 | 70* | 0 | 0 | 26
Cc1cccc(C)c1OCc1cc(C(=O)N2CC3C[C@@H]4CC2C[C@H](C3)C4)no1 | 115* | 82* | 0 | -4 | 36*
N#Cc1cc2cc3c(cc2nc1SCC(=O)N1CCCC1)OCCO3 | 87* | 22 | x | 19 | x
CCCC(=O)c1ccc(N2CCCCCC2)c(F)c1 | x | 52* | x | -6 | 3
COc1ccc(NC(=O)Nc2ccc3c(c2)[C@@H]2C[C@H](CC(=O)NCc4ccc(-c5ccccc5)cc4)O[C@@H](CO)[C@@H]2O3)cc1 | x | 10 | 0 | x | x
CCCN(C)C[C@@H]1Oc2ncc(C#Cc3ccc(OC)c(OC)c3)cc2C(=O)N([C@H](C)CO)C[C@@H]1C | x | -1 | 0 | x | x
C[C@H]1CN([C@@H](C)CO)C(=O)c2cc(NS(=O)(=O)c3ccccc3)ccc2O[C@H]1CN(C)S(=O)(=O)c1cccs1 | x | 10 | 0 | x | x
CC1CCN(c2ccc(NC(=O)c3ccc(Br)o3)cc2)CC1 | 79 | 56* | 0 | -12 | u
c1ccn(-c2ccc(-c3ccn[nH]3)cc2)c1 | 93* | x | 0 | -4 | 9
C[C@@H]1CN([C@H](C)CO)C(=O)c2cc(NS(C)(=O)=O)ccc2O[C@@H]1CN(C)CC1CC1 | x | 0 | 0 | x | x
C[C@@H]1CN([C@H](C)CO)C(=O)c2cc(NS(=O)(=O)c3cccs3)ccc2O[C@@H]1CN(C)C(=O)Nc1ccc(C(F)(F)F)cc1 | x | 5 | -1 | x | x
O=Cc1cccc(OCc2cccc3ccccc23)c1 | 68 | 66* | 0 | 6 | 10
Cc1cc(-c2onc(C)c2C(N)=O)no1 | -10 | 0 | 0 | 8 | 38*
CC(=O)c1cccc(Nc2nc(-c3ccccc3)cs2)c1 | 130* | 7 | 0 | 0 | 21
CC(=O)N1C2CN(CC(F)(F)F)CC1C2c1ccc(Br)cc1 (configuration not stated) | x | x | 0 | x | x
C=CCSc1n[nH]c(-c2ccc(OCCCC)cc2)n1 | 67 | 48* | x | -5 | -2
CC(=O)Nc1cccc(OCCCNC(=O)c2ccc(C(C)(C)C)cc2)c1 | x | -2 | 0 | 26 | 31*
S=c1[nH]ccn1-c1cccc(Cl)c1Cl | 1 | x | 0 | 52* | -1
CN(c1ccc(O)cc1)S(=O)(=O)c1ccc2ccccc2c1 | 33 | 58* | 0 | -3 | 0
C[C@@H]1CN([C@H](C)CO)S(=O)(=O)c2ccc(C#CCN(C)C)cc2O[C@H]1CN(C)Cc1ccncc1 | x | 2 | -1 | x | x
SMILES | MITF act | esBAF inh | XiGFP reactiv | Vif imaging | Wnt act
Cc1cc(-c2nnc(CCC(=O)N(CC3CC3)CC3CCCO3)o2)no1 (configuration not stated) | -8 | x | 0 | 33 | -1
Cc1ccc(/C(N)=N/OC(=O)c2ccco2)cc1 | x | -25 | x | -2 | u
C/C=C/c1ccc2c(c1)O[C@@H](CN(C)C(=O)c1ccccn1)[C@@H](C)CN([C@@H](C)CO)S2(=O)=O | x | -4 | 0 | x | x
C=CCSc1n[nH]c(-c2ccc(OCCC)cc2)n1 | 92* | 74* | x | -8 | 21
Cc1sc2ncnc(Nc3ccc(O)cc3)c2c1C | 4 | 3 | 0 | 7 | 38*
C[C@H]1CN([C@@H](C)CO)C(=O)c2ccccc2-c2ccccc2CO[C@@H]1CN(C)C(=O)c1ccncc1 | x | x | -1 | x | x
O=S(=O)(c1cccs1)N1CN(Cc2ccco2)c2nc3ccccc3nc21 | 11 | 18 | 0 | -12 | 7
C[C@@H]1CN([C@@H](C)CO)C(=O)c2cccc(NC(=O)Nc3ccccc3)c2O[C@H]1CN(C)C(=O)Nc1ccc2c(c1)OCO2 | x | 61* | 0 | x | x
CC(=O)Nc1ccc(NC(=O)COC(=O)c2ccco2)cc1 | 6 | x | 0 | -4 | -1
Cc1ccc(-c2ccc(SCC(=O)NC3CCCCC3)nn2)cc1 | 42 | 52* | 0 | -14 | 4
O=C(c1ccccc1F)N1CC[C@@H]2[C@H](CO)Nc3ccc(C#Cc4ccccc4F)cc3[C@@H]21 | x | -3 | 0 | x | x
Cc1ccc(-n2ncc3c(=O)n(CC(N)=O)cnc32)cc1C | 28 | 11 | 0 | 2 | 2
CSc1sccc1/C=C(/C#N)C(=O)c1ccco1 | 3 | 2 | 0 | 151* | 0
Cc1ccc2[nH]c(C(=O)N3CCCCC3)cc2c1 | 44 | 58* | 0 | -6 | 13
CCCNC(=O)N1C[C@H](C)[C@H](OC)CN(C)C(=O)c2cc(NC(=O)CCC)ccc2OC[C@@H]1C | x | -14 | 0 | x | x
COc1ccccc1OCC(=O)Nc1sc2c(c1C(N)=O)CCC2 | 89* | 77* | 0 | -1 | -2
CNC(=O)c1ccc(-c2nc(-c3ccccc3)cs2)cc1 | 74 | 52* | 0 | -7 | 10
O=C(Oc1ccc(-c2cnc3ccccc3n2)cc1)c1ccc(Br)o1 | 58 | 12 | x | -2 | 34*
C[n+]1c(/C=C/c2ccc3c(c2)OCO3)ccc2ccccc21 | 4 | x | 0 | -4 | -2
CCOC(=O)c1sc(-c2ccc(OC)cc2)cc1N | 99* | 76* | x | x | x
COc1ccccc1-c1noc(CCC(=O)N2CCN(c3cc(C)ccc3C)CC2)n1 | 10 | -4 | 0 | -9 | -3
COc1ccc(Cn2nnc(C(=O)Nc3ccc4c(c3)OCCO4)c2N)cc1Br | 18 | 5 | 0 | 11 | 9
CC(=O)Nc1cccc(OCC(=O)Nc2ccccc2)c1 | x | 45* | x | -3 | 38*
O=C(OCc1csc(-c2ccccc2)n1)c1ccc(O)cc1 | 98* | x | 0 | 9 | 1
N#C[C@@H]1[C@@H](c2ccc(C#Cc3cccc(F)c3)cc2)[C@@H](CO)N1C(=O)C1CCCC1 | x | 50* | 0 | x | x
COc1cccc(NC(=O)Nc2ccc3c(c2)C(=O)N(C)[C@H]2CC[C@@H](CC(=O)NCCc4ccccc4)O[C@@H]2CO3)c1 | x | 6 | 0 | x | x
CS(=O)(=O)N1C[C@@H]2C(c3ccccc3)[C@H](C1)N2Cc1ccc(F)cc1 (some centres not stated) | x | x | 0 | x | x
C/C=C/c1ccc([C@H]2[C@@H](CO)N3C(=O)CN(C(=O)c4ccc(F)cc4)C[C@@H]23)cc1 | x | x | 0 | x | x
Cc1ccsc1/C=N/NC(=O)c1ccc2ccccc2c1 | 44 | x | 0 | 13 | 20
